In ChEMBL document CHEMBL4396948, “Structure based design of macrocyclic factor XIa inhibitors: Discovery of cyclic P1 linker moieties with improved oral bioavailability” (Bioorg Med Chem Lett, 2019):

What was measured:
[1] = Half life in human liver microsomes; assay type: ADME, Microsome
[2] = Half life in rat liver microsomes; assay type: ADME, Microsome
Coagulation factor XI = Coagulation factor XI (Homo sapiens, UniProt P03951); test: Inhibition of activated coagulation factor 11 (unknown origin) assessed as inhibitory constant
[3] = Permeability from apical to basolateral side in human Caco2 cells; assay type: ADME, cell-based; settings: Caco-2, read-out: permeability
[4] = AUC in rat; assay type: ADME; settings: in vivo
Procedure, shortened: (§1)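 Rat PK after iv and po dosing; both routes given in vehicle 70% PG, 20% water, 10% ethanol; compounds dosed either in cassette or discrete format.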

[5] = Clearance in rat at 0.63 mg/kg, iv or 1.27 mg/kg, po; assay type: ADME, organism-based; settings: in vivo; procedure, shortened: as §1
[6] = Volume of distribution at steady state in rat at 0.63 mg/kg, iv or 1.27 mg/kg, po; assay type: ADME, organism-based; settings: in vivo, read-out: Vdss; procedure, shortened: as §1
[7] = Half life in rat at 0.63 mg/kg, iv or 1.27 mg/kg, po; assay type: ADME, organism-based; settings: in vivo
Procedure, shortened: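 Rat pharmacokinetics with iv and oral dosing; the vehicle for both routes was 70% PG, 20% water and 10% ethanol. Half-life was derived from the plasma profile.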

[8] = Oral bioavailability in rat at 1.27 mg/kg; assay type: ADME, organism-based; settings: in vivo; procedure, shortened: as §1
Coagulation factor VII = target: T1, Coagulation factor VII (Homo sapiens, UniProt P08709); test: Inhibition of activated human coagulation factor 7
T1 sequence (P08709 whole entry): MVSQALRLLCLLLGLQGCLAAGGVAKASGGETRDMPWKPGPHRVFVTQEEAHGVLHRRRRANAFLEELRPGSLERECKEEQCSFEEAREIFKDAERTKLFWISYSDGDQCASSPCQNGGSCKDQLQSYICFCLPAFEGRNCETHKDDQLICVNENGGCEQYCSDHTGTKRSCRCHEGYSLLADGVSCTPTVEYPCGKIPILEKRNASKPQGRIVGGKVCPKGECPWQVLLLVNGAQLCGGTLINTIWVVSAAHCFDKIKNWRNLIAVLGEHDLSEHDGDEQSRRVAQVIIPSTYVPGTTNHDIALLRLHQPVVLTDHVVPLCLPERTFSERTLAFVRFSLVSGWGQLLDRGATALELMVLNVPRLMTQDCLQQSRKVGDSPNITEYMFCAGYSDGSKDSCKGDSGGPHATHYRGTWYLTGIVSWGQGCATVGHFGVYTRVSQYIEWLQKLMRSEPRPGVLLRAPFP

Coagulation factor IX = Coagulation factor IX (Homo sapiens, UniProt P00740); test: Inhibition of activated human coagulation factor 9
Coagulation factor X = Coagulation factor X (Homo sapiens, UniProt P00742); test: Inhibition of activated human coagulation factor 10
Coagulation factor XII = target: T2, Coagulation factor XII (Homo sapiens, UniProt P00748); test: Inhibition of activated human coagulation factor 12
T2 sequence (P00748 whole entry): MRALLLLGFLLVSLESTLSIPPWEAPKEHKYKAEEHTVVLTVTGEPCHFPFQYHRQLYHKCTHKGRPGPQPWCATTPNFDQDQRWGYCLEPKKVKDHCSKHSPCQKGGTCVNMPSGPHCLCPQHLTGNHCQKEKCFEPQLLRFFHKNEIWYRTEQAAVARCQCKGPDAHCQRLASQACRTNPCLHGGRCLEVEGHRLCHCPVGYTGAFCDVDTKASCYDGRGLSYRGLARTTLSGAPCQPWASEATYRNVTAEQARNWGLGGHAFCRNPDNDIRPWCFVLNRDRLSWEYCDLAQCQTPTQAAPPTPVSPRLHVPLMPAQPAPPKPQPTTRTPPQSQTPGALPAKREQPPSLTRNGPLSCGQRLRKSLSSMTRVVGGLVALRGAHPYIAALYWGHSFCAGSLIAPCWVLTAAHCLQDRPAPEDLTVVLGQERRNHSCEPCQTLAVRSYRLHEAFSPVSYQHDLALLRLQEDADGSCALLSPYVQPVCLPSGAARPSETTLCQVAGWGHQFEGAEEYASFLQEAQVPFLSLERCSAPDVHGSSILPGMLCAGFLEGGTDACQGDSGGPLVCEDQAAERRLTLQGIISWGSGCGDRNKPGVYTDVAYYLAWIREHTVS

Prothrombin = Prothrombin (Homo sapiens, UniProt P00734); test: Inhibition of human thrombin
Trypsin = Trypsin (Homo sapiens, UniProt P07477+P07478+P35030); test: Inhibition of human trypsin; assay type: protein assay
[9] = target: Vitamin K-dependent protein C (Homo sapiens, UniProt P04070); test: Inhibition of human activated protein C
Plasminogen = Plasminogen (Homo sapiens, UniProt P00747); test: Inhibition of human plasmin
[10] = target: Tissue-type plasminogen activator (Homo sapiens, UniProt P00750); test: Inhibition of human TPA
[11] = target: Urokinase-type plasminogen activator (Homo sapiens, UniProt P00749); test: Inhibition of human urokinase
[12] = Permeability from basolateral to apical side in human Caco2 cells; assay type: ADME, cell-based; settings: Caco-2, read-out: permeability
[13] = Clearance in rat at 0.79 mg/kg, iv or 1.58 mg/kg, po; assay type: ADME, organism-based; settings: in vivo; procedure, shortened: as §1
[14] = Volume of distribution at steady state in rat at 0.79 mg/kg, iv or 1.58 mg/kg, po; assay type: ADME, organism-based; settings: in vivo, read-out: Vdss; procedure, shortened: as §1
[15] = Half life in rat at 0.79 mg/kg, iv or 1.58 mg/kg, po; assay type: ADME, organism-based; settings: in vivo; procedure, shortened: as §1
[16] = Oral bioavailability in rat at 1.58 mg/kg; assay type: ADME, organism-based; settings: in vivo; procedure, shortened: as §1
[17] = Clearance in rat at 0.68 mg/kg, iv or 1.36 mg/kg, po; assay type: ADME, organism-based; settings: in vivo; procedure, shortened: as §1
[18] = Volume of distribution at steady state in rat at 0.68 mg/kg, iv or 1.36 mg/kg, po; assay type: ADME, organism-based; settings: in vivo, read-out: Vdss; procedure, shortened: as §1
[19] = Half life in rat at 0.68 mg/kg, iv or 1.36 mg/kg, po; assay type: ADME, organism-based; settings: in vivo; procedure, shortened: as §1
[20] = Oral bioavailability in rat at 1.36 mg/kg; assay type: ADME, organism-based; settings: in vivo; procedure, shortened: as §1
[21] = Clearance in rat at […], iv or 1.04 mg/kg, po; assay type: ADME, organism-based; settings: in vivo
[22] = Volume of distribution at steady state in rat at […], iv or 1.04 mg/kg, po; assay type: ADME, organism-based; settings: in vivo, read-out: Vdss
[23] = Half life in rat at […], iv or 1.04 mg/kg, po; assay type: ADME, organism-based; settings: in vivo
[24] = Oral bioavailability in rat at 1.04 mg/kg; assay type: ADME, organism-based; settings: in vivo; procedure, shortened: as §1

Sequence of Coagulation factor XI (P03951 19-387 limits assumed): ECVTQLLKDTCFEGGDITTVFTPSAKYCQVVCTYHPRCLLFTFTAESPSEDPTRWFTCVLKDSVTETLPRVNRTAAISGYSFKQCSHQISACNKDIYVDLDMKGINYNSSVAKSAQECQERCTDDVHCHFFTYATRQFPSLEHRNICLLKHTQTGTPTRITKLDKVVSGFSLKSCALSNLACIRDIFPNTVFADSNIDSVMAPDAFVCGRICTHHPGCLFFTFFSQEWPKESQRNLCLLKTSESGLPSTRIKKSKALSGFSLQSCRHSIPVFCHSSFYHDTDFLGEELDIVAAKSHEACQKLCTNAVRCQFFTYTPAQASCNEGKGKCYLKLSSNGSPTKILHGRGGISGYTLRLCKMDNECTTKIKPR
Sequence of Coagulation factor XI (P03951 388-625 limits assumed): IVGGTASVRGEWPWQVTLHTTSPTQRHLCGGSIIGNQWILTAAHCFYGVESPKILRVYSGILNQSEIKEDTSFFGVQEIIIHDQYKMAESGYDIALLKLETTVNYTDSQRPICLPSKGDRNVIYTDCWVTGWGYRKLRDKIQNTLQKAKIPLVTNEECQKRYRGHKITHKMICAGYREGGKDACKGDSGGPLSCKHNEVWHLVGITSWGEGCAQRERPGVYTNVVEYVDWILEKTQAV
Sequence of Coagulation factor X (P00742 41-179 limits assumed): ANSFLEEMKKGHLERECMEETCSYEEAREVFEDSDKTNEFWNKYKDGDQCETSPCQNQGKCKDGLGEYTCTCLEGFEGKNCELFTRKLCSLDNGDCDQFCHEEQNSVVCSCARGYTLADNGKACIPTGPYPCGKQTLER
Sequence of Coagulation factor X (P00742 235-488 limits assumed): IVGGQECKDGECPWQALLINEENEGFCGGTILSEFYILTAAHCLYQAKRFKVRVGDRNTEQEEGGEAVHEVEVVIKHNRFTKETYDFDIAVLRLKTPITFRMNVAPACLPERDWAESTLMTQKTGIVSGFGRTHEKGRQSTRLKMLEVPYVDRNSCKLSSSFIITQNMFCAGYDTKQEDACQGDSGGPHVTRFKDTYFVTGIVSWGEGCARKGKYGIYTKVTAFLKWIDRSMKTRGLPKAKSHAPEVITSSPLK
Sequence of Coagulation factor IX (P00740 47-191 limits assumed): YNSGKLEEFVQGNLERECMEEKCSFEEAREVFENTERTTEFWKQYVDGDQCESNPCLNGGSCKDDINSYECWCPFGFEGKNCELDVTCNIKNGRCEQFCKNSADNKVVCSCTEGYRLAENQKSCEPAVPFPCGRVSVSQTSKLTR
Sequence of Coagulation factor IX (P00740 227-461 limits assumed): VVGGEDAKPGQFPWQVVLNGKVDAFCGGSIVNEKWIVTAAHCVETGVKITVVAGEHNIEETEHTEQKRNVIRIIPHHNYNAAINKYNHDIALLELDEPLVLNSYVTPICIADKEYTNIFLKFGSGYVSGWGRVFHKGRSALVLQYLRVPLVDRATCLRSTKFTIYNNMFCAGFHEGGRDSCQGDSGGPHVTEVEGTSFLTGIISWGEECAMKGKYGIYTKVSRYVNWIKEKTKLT
Sequence of Tissue-type plasminogen activator (P00750 whole entry): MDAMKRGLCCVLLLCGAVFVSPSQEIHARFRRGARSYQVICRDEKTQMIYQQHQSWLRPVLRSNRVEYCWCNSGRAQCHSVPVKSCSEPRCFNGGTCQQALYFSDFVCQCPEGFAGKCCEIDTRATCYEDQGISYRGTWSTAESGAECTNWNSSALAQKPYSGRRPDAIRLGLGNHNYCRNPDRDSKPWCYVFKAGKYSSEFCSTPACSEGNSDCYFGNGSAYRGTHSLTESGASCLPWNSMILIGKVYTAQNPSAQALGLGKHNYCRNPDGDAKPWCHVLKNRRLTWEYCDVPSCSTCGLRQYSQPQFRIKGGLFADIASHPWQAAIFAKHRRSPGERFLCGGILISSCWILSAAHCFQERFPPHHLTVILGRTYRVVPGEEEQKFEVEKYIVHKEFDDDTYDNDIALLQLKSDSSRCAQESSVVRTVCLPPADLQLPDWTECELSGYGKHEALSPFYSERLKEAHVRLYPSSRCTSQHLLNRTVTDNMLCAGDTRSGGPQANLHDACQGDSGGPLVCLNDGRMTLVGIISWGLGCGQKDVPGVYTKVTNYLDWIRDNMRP
Sequence of Plasminogen (P00747 97-580 limits assumed): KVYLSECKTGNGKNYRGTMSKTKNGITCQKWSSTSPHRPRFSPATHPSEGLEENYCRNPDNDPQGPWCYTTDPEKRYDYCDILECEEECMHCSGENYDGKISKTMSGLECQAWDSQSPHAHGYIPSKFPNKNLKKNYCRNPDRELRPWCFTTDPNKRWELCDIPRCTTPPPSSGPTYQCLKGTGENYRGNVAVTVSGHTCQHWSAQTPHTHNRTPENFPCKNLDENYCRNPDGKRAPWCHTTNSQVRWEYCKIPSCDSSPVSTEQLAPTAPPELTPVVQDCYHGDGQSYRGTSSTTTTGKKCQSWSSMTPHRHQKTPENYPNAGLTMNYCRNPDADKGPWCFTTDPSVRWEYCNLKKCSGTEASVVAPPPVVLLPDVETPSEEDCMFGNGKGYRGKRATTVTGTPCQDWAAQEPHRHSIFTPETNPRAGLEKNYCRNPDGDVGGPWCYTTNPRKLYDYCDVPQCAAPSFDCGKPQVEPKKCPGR
Sequence of Plasminogen (P00747 581-810 limits assumed): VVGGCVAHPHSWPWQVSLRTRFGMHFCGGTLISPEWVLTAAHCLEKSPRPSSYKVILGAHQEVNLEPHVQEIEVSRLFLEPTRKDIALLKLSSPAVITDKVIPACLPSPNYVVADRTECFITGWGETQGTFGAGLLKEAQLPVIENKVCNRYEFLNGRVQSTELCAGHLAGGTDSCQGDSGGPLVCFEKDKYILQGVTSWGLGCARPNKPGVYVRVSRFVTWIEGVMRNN
Sequence of Vitamin K-dependent protein C (P04070 43-197 limits assumed): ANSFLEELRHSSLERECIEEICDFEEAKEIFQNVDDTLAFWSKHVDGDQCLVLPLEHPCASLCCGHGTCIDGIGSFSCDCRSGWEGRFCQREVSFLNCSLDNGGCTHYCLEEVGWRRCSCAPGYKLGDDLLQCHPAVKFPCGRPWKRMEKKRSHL
Sequence of Vitamin K-dependent protein C (P04070 212-461 limits assumed): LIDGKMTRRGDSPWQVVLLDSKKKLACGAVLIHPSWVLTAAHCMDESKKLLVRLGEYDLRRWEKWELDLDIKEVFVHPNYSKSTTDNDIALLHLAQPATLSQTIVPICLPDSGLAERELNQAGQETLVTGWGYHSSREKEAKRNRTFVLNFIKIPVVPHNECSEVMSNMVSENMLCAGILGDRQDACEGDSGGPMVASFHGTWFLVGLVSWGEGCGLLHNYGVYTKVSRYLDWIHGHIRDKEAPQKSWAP

COC(=O)Nc1ccc2c(c1)NC(=O)CC/C=C/C[C@H](N1CCC(c3cccc(Cl)c3)NC1=O)c1nc-2c[nH]1 (some centres not stated)
half-life [1]: 35 min | half-life [2]: 18 min

COC(=O)Nc1ccc(-c2nc([C@H](Cc3ccccc3)NC(=O)CCc3cccc(Cl)c3)[nH]c2Cl)cc1
Ki (Coagulation factor XI): 0.871 µM

COC(=O)Nc1ccc2c(c1)NC(=O)CC/C=C/C[C@H](N1CC[C@H](c3cc(Cl)ccc3C(F)(F)F)OC1=O)c1nc-2c(Cl)[nH]1
half-life [1]: 18 min | half-life [2]: 49 min

COC(=O)Nc1ccc2c(c1)NC(=O)CC/C=C/C[C@H](N1CC[C@H](c3cccc(Cl)c3)CC1=O)c1nc-2c[nH]1
half-life [1]: 6 min | half-life [2]: 5 min | Papp A→B [3]: 4.6 ×10⁻⁶ cm/s | AUC [4]: 0.031 µM·h | clearance [5]: 188 mL/min/kg | Vd [6]: 4.6 L/kg | half-life [7]: 30 min | bioavailability [8]: 15% | Ki (Coagulation factor VII): 4.85 µM | Ki (Coagulation factor IX): > 27.1 µM | Ki (Coagulation factor X): > 9 µM | Ki (Coagulation factor XII): > 3.05 µM | Ki (Prothrombin): > 13.3 µM | Ki (Trypsin): > 6.26 µM | Ki [9]: > 7.16 µM | Ki (Plasminogen): > 15.2 µM | Ki [10]: > 6.15 µM | Ki [11]: > 15.1 µM | Papp B→A [12]: 30.9 ×10⁻⁶ cm/s

COC(=O)Nc1ccc(-c2c[nH]c([C@@H]3[C@@H](c4ccccc4)CCN3C(=O)/C=C/c3cc(Cl)ccc3-n3cnnn3)n2)cc1
Ki (Coagulation factor XI): 0.372 µM

COC(=O)Nc1ccc2c(c1)NC(=O)CC/C=C/C[C@H](N1CCC(c3c(F)ccc(Cl)c3F)NC1=O)c1nc-2c[nH]1 (some centres not stated)
half-life [1]: 41 min | half-life [2]: 26 min

COC(=O)Nc1ccc(-c2nc([C@H](Cc3ccccc3)NC(=O)NCc3cccc(Cl)c3)[nH]c2Cl)cc1
Ki (Coagulation factor XI): 0.422 µM

COC(=O)Nc1ccc2c(c1)NC(=O)CC/C=C/C[C@H](N1CC[C@H](c3c(F)ccc(Cl)c3F)CC1=O)c1nc-2c[nH]1
half-life [1]: 9 min | half-life [2]: 7 min

[2H][C@]1(c2c(F)ccc(Cl)c2F)CCN([C@H]2C/C=C/CCC(=O)Nc3cc(NC(=O)OC)ccc3-c3nc2[nH]c3Cl)C(=O)O1
half-life [1]: 16 min | half-life [2]: 31 min

COC(=O)Nc1ccc2c(c1)NC(=O)CC/C=C/C[C@H](N1CC[C@H](c3cccc(Cl)c3)OC1=O)c1nc-2c(Cl)[nH]1
half-life [1]: 11 min | half-life [2]: 14 min

COC(=O)Nc1ccc2c(c1)NC(=O)CC/C=C/C[C@H](NC(=O)/C=C/c1cc(Cl)ccc1-n1cnnn1)c1nc-2c[nH]1
half-life [1]: 41 min | half-life [2]: 39 min | Papp A→B [3]: < 1.5 ×10⁻⁶ cm/s | AUC [4]: 0.011 µM·h | clearance [13]: 28 mL/min/kg | Vd [14]: 0.7 L/kg | half-life [15]: 42 min | bioavailability [16]: 0.8% | Papp B→A [12]: 5.8 ×10⁻⁶ cm/s

COC(=O)Nc1ccc2c(c1)NC(=O)CC/C=C/C[C@H](N1CCN(c3cccc(Cl)c3)CC1=O)c1nc-2c[nH]1
half-life [1]: 15 min

COC(=O)Nc1ccc2c(c1)NC(=O)CC/C=C/C[C@H](N1CC[C@H](c3cc(Cl)ccc3F)OC1=O)c1nc-2c(Cl)[nH]1
half-life [1]: 5 min | half-life [2]: 18 min

COC(=O)Nc1ccc(-c2nc([C@H](Cc3ccccc3)N(C)C(=O)/C=C/c3cc(Cl)ccc3-n3cnnn3)[nH]c2Cl)cc1
Ki (Coagulation factor XI): 0.189 µM

COC(=O)Nc1ccc2c(c1)NC(=O)CC/C=C/C[C@H](N1CC[C@H](c3cccc(Cl)c3)OC1=O)c1nc-2c[nH]1
AUC [4]: 0.523 µM·h | clearance [17]: 40 mL/min/kg | Vd [18]: 1.3 L/kg | half-life [19]: 48 min | bioavailability [20]: 59%

COC(=O)Nc1ccc2c(c1)NC(=O)CC/C=C/C[C@H](N1CC[C@H](c3c(F)ccc(Cl)c3F)OC1=O)c1nc-2c[nH]1
half-life [1]: 8 min | half-life [2]: 15 min

COC(=O)Nc1ccc(-c2nc([C@H](Cc3ccccc3)N3CCC(c4cccc(Cl)c4)NC3=O)[nH]c2Cl)cc1 (some centres not stated)
Ki (Coagulation factor XI): 0.175 µM

COC(=O)Nc1ccc2c(c1)NC(=O)CC/C=C/C[C@H](NC(=O)/C=C/c1cccc(Cl)c1)c1nc-2c[nH]1
half-life [1]: 32 min | half-life [2]: 45 min | Papp A→B [3]: < 1.5 ×10⁻⁶ cm/s | AUC [4]: 0.027 µM·h | clearance [21]: 44 mL/min/kg | Vd [22]: 3.2 L/kg | half-life [23]: 84 min | bioavailability [24]: 2% | Papp B→A [12]: 32.4 ×10⁻⁶ cm/s

COC(=O)Nc1ccc2c(c1)NC(=O)CC/C=C/C[C@H](N1CC[C@H](c3c(F)ccc(Cl)c3F)OC1=O)c1nc-2c(Cl)[nH]1
half-life [1]: 9 min | half-life [2]: 22 min

COC(=O)Nc1ccc(-c2cn3c(n2)C(Cc2ccccc2)N(C(=O)/C=C/c2cc(Cl)ccc2-n2cnnn2)CCC3)cc1 (configuration not stated)
Ki (Coagulation factor XI): > 13.3 µM
